M1 antag = human M1 muscarinic receptor antagonists, primary screen, CHO-K1 cells, Fluo-8 calcium fluorescence, 1536-well. CHO-K1 hM1, ACh EC80 antagonist. Muscarinic acetylcholine receptor M1 (Homo sapiens), P11229. 360,000 compounds, 1.3% hits. inhibition, % at 3 µM;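 active means percent inhibition above its own plate's cutoff, namely the mean of that plate's compound wells plus 3 SD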;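 further: peak over basal fluorescence ratio during 140 s after agonist addition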
Target sequence (P11229 whole entry, looked up): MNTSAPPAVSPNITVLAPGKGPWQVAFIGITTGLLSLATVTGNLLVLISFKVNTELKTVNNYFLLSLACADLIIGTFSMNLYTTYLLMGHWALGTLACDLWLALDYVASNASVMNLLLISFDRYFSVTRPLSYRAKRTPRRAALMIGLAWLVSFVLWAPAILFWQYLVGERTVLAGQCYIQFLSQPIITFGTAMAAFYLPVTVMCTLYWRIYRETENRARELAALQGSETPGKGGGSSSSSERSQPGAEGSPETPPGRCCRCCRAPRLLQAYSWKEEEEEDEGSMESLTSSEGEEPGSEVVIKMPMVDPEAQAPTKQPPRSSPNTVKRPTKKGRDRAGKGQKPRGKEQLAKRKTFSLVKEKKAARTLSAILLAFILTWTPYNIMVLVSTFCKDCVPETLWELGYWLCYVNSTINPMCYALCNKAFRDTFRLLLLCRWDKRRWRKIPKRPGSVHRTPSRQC
M1 PAM = human M1 muscarinic receptor positive allosteric modulators, primary screen, CHO-K1 cells, Fluo-8 calcium fluorescence, 1536-well; activation, % at 3 µM; 360,000 compounds, 0.088% hits; Muscarinic acetylcholine receptor M1 (Homo sapiens), P11229; AID 588819, 2011; CHO-K1 hM1, ACh EC20; 0% = ACh EC20, 100% = maximal ACh; in the data active means activation above about 19%, passing the limit was not always enough
M1 ag = human M1 muscarinic receptor agonists, primary screen, Fluo-8 calcium fluorescence, CHO-K1 cells, HTS. activation, % at 3 µM. AID 588814, 2011. 360,000 compounds, 0.33% hits. CHO-K1 hM1, agonist mode; 0% DMSO, 100% acetylcholine EC100. Muscarinic acetylcholine receptor M1 (Homo sapiens), P11229;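 active means activation above the run's mean compound activation plus 3 SD, cut at about 16% in these data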;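 further: peak over basal fluorescence ratio within a 140 s kinetic read after compound addition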
TAAR1 agonist = human TAAR1 agonists, primary screen, Fluo-8 calcium fluorescence, CHO RD-HGA16 cells. activation, % at 3 µM. AID 624467, 2012. Trace amine-associated receptor 1 (Homo sapiens), Q96RJ0. vehicle wells 0%, saturating PEA agonist 100%. 360,000 compounds, 0.99% hits;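 active means activation above the mean activation of all test compounds in the run plus 3 SD, cut at about 38% in these data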
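Assay system: CHO-derived RD-HGA16 cells with stable Gα16 and human TAAR1; timing: 17-24 h seeding, 75 min 37 °C dye, 30 min RT; read-out: % activation from peak over basal fluorescence ratio, DMSO-to-PEA scaled; measured by: kinetic Fluo-8 calcium fluorescence; benchmarks: low control DMSO, high control PEA (EC100); doses: 3 µM single concentration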
HTR2A ag = mouse Htr2a agonists via beta-arrestin recruitment, primary screen, cell-based, luminescence. CHO-K1 mHTR2A beta-arrestin complementation; percent of 30 µM serotonin response. activation, % at 7.6 µM. 360,000 compounds, 0.66% hits;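 active means activation above a run cutoff, the mean activation of all tested compounds plus 3 SD, cut at about 14% in these data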
TAAR1 antagonist = human TAAR1 antagonists, primary screen, Fluo-8 calcium fluorescence, CHO RD-HGA16 cells; Trace amine-associated receptor 1 (Homo sapiens), Q96RJ0; antagonist; inhibition, % at 3 µM; 360,000 compounds, 1.5% hits;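 active means inhibition above a per-plate cutoff, the mean inhibition of test compounds on that plate plus 3 SD, cut at about 49% in these data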
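Test system: hTAAR1-expressing CHO RD-HGA16 cells, Gα16-coupled; Probe or stimulus: EC80 β-phenethylamine stimulus; Compound dosing: single nominal final test compound concentration of 3 µM; Timing: 140 s kinetic read after compound, 140 s after agonist; Signal: Fluo-8 calcium-sensitive fluorescence; Measure: % inhibition of agonist calcium response; Controls: DMSO and EC80 PEA controls.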
nonsel antag count = nonselective antagonists in TAAR1 counter-screen cells, counter-screen for hTAAR1 antagonist project, cell-based, fluorescence, calcium | inhibition, % at 3 µM | counterscreen cell line, antagonist mode | 2,400 compounds, 77% hits | shares compounds with TAAR1 antagonist; in the data active means inhibition above about 22%;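 further: CHO-Ga16 host cells stimulated with ATP at an EC80 level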
TAAR1 antag conf = human TAAR1 antagonists, retest of hits, confirmation, cell-based, fluorescence; shares compounds with TAAR1 antagonist; TAAR1-expressing cells, fluorescence antagonist read-out; inhibition, % at 3 µM; 2,400 compounds, 40% hits; in the data active means inhibition above about 49%;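 further: CHO-Ga16 host cells challenged with agonist PEA near its EC80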
Ga16 ag counter = calcium activation in Ga16-expressing cells, counter-screen for TAAR1 antagonist project, cell-based, fluorescence; shares compounds with TAAR1 antagonist; agonist counterscreen; activation, % at 3 µM; 2,400 compounds, 18% hits; in the data active means activation above about 12%
TAAR1 ag count = TAAR1 activation by candidate antagonists – cell-based, fluorescence, counter-screen for TAAR1 antagonist project | shares compounds with TAAR1 antagonist | activation, % at 3 µM | hTAAR1 cell line, agonist mode | 2,400 compounds, 2% hits; in the data active means activation above about 37%;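 further: CHO cells stably expressing TAAR1 with calcium dye readout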
Numbers stand for hits; i = inactive; nt = not tested or not shown. Sampled rows, rich in hits. Any-hit rate of the full collection: about 3.9%.

SMILES | M1 antag | M1 PAM | M1 ag | TAAR1 agonist | HTR2A ag | TAAR1 antagonist | nonsel antag count | TAAR1 antag conf | Ga16 ag counter | TAAR1 ag count
CCCCC(CCc1ccccn1)C(=O)c1ccccc1 (configuration not stated) | i | i | i | i | i | i | nt | nt | nt | nt
COc1cc2c(cc1OC)CN(C(=O)CSc1ccccc1C)CC2 | i | i | i | i | i | i | nt | nt | nt | nt
Cc1nn(-c2ccccc2)c(N2CCCC2)c1/C=N/NC(=S)Nc1ccccc1F | i | i | i | i | i | i | nt | nt | nt | nt
COC(=O)C1=C(C)N(Cc2cccc(C(F)(F)F)c2)C(=NCc2ccc(OC)cc2)NC1c1ccc(F)cc1 (configuration not stated) | nt | nt | nt | i | nt | 53.2 | 41.5 | i | 14.9 | i
O=C(Nc1ccc(C(=O)N2CCCCC2)cc1)[C@H]1O[C@@H](n2ccc(=O)[nH]c2=O)[C@H](O)[C@@H]1O | i | i | i | i | i | i | nt | nt | nt | nt
COC(=O)[C@]12C[C@H](CC(=O)NCc3ccc(C)o3)C(=O)N(Cc3ccc4c(c3)OCO4)C1=C[C@H](COCc1ccccc1)O[C@@H]2C | nt | nt | nt | i | nt | i | nt | nt | nt | nt
Cc1c(N=C(N)/N=C(\N)Nc2ccc(Br)cc2)c(=O)n(-c2ccccc2)n1C | i | i | i | i | i | i | nt | nt | nt | nt
C=CCC[C@@H](Cc1ccc(F)cc1)C(=O)OC[C@H](C)NC(=O)[C@@H](CC=C)CC(=O)N[C@@H](CO)Cc1ccccc1 | i | i | i | i | i | i | nt | nt | nt | nt
O=C(Nc1nc(-c2ccccc2)cs1)c1ccccc1NS(=O)(=O)c1ccc(F)cc1 | 42 | i | i | i | i | 70 | 58 | 68 | i | i
COCCn1c(SCC(=O)Nc2ccccc2OC)nc2c(oc3ccccc32)c1=O | i | i | i | i | i | 52.2 | i | i | i | i
COc1ccc(C(=O)N2N=C(c3cccc(NS(C)(=O)=O)c3)CC2c2cccs2)cc1 (configuration not stated) | i | i | i | i | i | 61 | 31 | i | i | i
COc1ccc(N(CC(=O)NCCSc2ccccc2)S(=O)(=O)c2ccccc2)c(OC)c1 | i | i | i | i | i | 59 | 33 | 55 | i | i
CC(=O)c1c(C)[nH]c(C(=O)Nc2nc(-c3ccc(-c4ccccc4)cc3)cs2)c1C | i | i | i | i | i | 93 | 71 | 97 | 27 | 37
COc1ccccc1N(CC(=O)NCCSc1ccccc1)S(=O)(=O)c1ccccc1 | i | i | i | i | i | 76 | 30 | i | i | i
CCOC(=O)N1CCN(C(=O)CNC(=O)c2nn(-c3ccc(OC)c(Cl)c3)c(=O)c3ccccc23)CC1 | i | i | i | i | i | 62.0 | 32.2 | i | i | i
O=C(CCc1ccccc1)Nc1cc(C(=O)O)cc(C(=O)O)c1 | i | i | i | i | i | i | nt | nt | nt | nt
O=C(COC(=O)c1cccnc1Cl)Nc1nc(-c2ccccc2)cs1 | i | i | i | i | i | 68 | 33 | i | 12 | i
Cc1ccccc1CN1CCc2c(OCC(=O)N3CCCc4ccccc43)cccc2C1=O | i | i | i | i | i | 72.1 | 40.6 | 53.8 | i | i
C/C(=N\NC(=O)COc1ccccc1[N+](=O)[O-])c1cccc(NC(=O)c2ccncc2)c1 | i | i | i | i | i | 86 | 38 | 58 | 15 | i
C/C(=N\NC(=O)c1ccncc1)c1cccc(NC(=O)c2ccc(C(C)(C)C)cc2)c1 | i | i | i | i | i | 76 | 37 | 54 | i | i
COc1ccc(CNC(=O)COc2cc3c(c4oc(=O)cc(C)c24)CCC(C)(C)O3)cc1 | i | i | i | i | i | 62 | 29 | i | i | i
COc1ccccc1-c1ccc2c(c1)C(C)(Cc1cc(Cl)ccc1C(F)(F)F)C(=O)N2 (configuration not stated) | i | i | i | i | i | i | nt | nt | nt | nt
O=C(c1ccc2c(=O)n(CCc3ccccc3)c(=O)[nH]c2c1)N1CCN(c2ccc(F)cc2)CC1 | i | i | i | i | i | 58 | 29 | i | i | i
COc1cc(CNc2ncnc3c2ncn3[C@H]2CN(Cc3cccc4ccccc34)C[C@@H](CO)O2)cc(OC)c1OC | i | i | i | i | i | i | nt | nt | nt | nt
CCOC(=O)C1CCN(C(=O)Cn2nc(C)n3c(cc4cc(F)ccc43)c2=O)CC1 | i | i | i | i | i | i | nt | nt | nt | nt
SMILES | M1 antag | M1 PAM | M1 ag | TAAR1 agonist | HTR2A ag | TAAR1 antagonist | nonsel antag count | TAAR1 antag conf | Ga16 ag counter | TAAR1 ag count
Cc1nc(N2CCN(C(=O)c3ccco3)CC2)[nH]c(=O)c1C | i | i | i | i | i | i | nt | nt | nt | nt
COc1cccc(-c2c(C(=O)N/N=C(\C)c3cccnc3)nnn2-c2nonc2N)c1 | i | i | i | i | i | i | nt | nt | nt | nt
CC1=NN(c2nc(N)nc(/C(C#N)=C/c3ccc([N+](=O)[O-])o3)n2)C(C)(C)C1 | i | i | i | i | i | 59.3 | 57.2 | 65.9 | 22.8 | i
CCN=C(NCC)SC1CC(=O)N(c2ccc(F)cc2)C1=O (configuration not stated) | 35 | i | i | i | i | 90 | 28 | 57 | i | i
CN(Cc1ccccc1)N=Nc1ccccc1 | i | i | i | i | i | i | nt | nt | nt | nt
CC(=O)c1ccc(N2CCN(C(=O)c3cc(-c4cccnc4)nc4ccc(Br)cc34)CC2)cc1 | i | i | i | i | i | 75.7 | 27.3 | 49.2 | 13.3 | i
COc1ccc(Nc2ncc(C(=O)N3CCN(c4ccc(F)cc4)CC3)c3ccccc23)cc1 | i | i | i | i | i | 55.1 | 36.7 | 54.0 | i | i
